Reference: ChEMBL document CHEMBL1136911, “6,7-Dihydro-5H-pyrrolo[1,2-a] imidazoles as potent and selective alpha1A adrenoceptor partial agonists” (Bioorg Med Chem Lett, 2009)

Legend:
[1] = Apparent permeability from basolateral to apical side of MDCK cells expressing MDR1; format: ADME, cell-based, Canis lupus familiaris; conditions: dog, MDCK-MDR1
How it was run: (§1)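 MDCK cells expressing P-glycoprotein (mdr-1); transcellular flux measured at 10 µM substrate in the apical-to-basolateral and basolateral-to-apical directions, reported as Papp ×10^-6 cm s^-1.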

[2] = molecular target: Voltage-gated inwardly rectifying potassium channel KCNH2 (Homo sapiens, UniProt Q12809); experiment: Inhibition of human ERG up to 22 uM
Sequence of Voltage-gated inwardly rectifying potassium channel KCNH2 (Q12809 whole entry): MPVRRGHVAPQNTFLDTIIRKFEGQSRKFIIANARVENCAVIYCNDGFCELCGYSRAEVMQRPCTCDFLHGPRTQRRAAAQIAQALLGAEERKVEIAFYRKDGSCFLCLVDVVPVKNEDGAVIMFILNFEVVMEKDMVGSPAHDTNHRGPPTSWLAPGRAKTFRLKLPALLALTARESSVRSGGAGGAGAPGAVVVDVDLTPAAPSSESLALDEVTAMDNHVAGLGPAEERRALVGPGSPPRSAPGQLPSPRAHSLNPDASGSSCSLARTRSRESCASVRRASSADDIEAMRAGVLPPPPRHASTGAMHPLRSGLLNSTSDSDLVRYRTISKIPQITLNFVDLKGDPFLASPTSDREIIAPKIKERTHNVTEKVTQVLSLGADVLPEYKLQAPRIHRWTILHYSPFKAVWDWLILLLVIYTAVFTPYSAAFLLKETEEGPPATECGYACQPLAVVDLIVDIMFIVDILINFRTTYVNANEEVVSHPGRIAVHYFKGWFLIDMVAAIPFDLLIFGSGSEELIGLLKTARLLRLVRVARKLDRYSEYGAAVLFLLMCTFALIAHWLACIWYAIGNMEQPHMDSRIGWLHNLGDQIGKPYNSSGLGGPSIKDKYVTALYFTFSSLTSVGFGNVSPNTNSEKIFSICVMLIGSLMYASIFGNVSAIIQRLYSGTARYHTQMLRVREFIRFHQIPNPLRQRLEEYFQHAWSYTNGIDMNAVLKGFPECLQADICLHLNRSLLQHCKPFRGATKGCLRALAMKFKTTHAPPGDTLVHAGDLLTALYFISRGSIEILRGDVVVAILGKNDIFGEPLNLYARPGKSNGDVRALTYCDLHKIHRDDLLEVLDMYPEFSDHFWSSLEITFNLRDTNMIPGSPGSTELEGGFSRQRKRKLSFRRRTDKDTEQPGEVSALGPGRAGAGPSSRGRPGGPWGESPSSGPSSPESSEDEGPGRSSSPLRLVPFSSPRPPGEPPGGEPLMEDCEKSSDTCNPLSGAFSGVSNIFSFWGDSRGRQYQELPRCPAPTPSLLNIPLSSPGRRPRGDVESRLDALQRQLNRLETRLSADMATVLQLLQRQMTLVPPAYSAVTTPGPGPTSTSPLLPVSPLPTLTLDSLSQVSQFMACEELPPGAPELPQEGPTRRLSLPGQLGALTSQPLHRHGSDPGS

[3] = Intrinsic clearance in human liver microsomes; format: ADME, Microsome
[4] = molecular target: CYP3A4 (Homo sapiens, UniProt P08684); experiment: Inhibition of CYP3A4 at 3 uM; format: ADME
Sequence of CYP3A4 (P08684 whole entry): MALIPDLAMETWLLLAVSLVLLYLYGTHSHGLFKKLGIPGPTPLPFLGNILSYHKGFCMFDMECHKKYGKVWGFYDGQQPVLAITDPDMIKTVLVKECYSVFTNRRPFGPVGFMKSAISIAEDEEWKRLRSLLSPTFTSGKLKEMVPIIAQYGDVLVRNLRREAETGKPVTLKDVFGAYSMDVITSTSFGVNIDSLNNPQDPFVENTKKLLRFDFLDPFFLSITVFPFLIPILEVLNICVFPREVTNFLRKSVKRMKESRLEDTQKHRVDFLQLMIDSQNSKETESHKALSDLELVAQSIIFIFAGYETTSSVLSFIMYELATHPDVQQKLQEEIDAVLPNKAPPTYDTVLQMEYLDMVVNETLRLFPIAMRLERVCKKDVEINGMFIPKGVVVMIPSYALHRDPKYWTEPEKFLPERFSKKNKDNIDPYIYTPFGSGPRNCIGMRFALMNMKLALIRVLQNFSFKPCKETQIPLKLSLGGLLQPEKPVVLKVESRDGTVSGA

[5] = molecular target: T1, Alpha-1A adrenergic receptor (Homo sapiens, UniProt P35348); experiment: Agonist activity at human adrenergic alpha1A receptor expressed in CHO cells assessed as calcium mobilization by FLIPR; format: functional, cell-based
T1 sequence (P35348 whole entry): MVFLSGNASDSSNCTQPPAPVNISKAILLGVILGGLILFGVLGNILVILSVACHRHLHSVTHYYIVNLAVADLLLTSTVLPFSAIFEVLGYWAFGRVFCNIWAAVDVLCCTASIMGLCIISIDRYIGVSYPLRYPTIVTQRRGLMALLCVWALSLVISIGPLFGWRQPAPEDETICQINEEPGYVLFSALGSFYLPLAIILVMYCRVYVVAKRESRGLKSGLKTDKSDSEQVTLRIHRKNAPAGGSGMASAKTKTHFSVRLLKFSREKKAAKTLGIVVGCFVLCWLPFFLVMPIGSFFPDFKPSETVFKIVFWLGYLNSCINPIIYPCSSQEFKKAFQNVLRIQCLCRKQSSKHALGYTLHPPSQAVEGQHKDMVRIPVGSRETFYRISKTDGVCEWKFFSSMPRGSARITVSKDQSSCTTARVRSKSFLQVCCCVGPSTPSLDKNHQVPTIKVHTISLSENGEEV

[6] = molecular target: T2, CYP1A2 (Homo sapiens, UniProt P05177); experiment: Inhibition of CYP1A2 at 3 uM; format: ADME
T2 sequence (P05177 whole entry): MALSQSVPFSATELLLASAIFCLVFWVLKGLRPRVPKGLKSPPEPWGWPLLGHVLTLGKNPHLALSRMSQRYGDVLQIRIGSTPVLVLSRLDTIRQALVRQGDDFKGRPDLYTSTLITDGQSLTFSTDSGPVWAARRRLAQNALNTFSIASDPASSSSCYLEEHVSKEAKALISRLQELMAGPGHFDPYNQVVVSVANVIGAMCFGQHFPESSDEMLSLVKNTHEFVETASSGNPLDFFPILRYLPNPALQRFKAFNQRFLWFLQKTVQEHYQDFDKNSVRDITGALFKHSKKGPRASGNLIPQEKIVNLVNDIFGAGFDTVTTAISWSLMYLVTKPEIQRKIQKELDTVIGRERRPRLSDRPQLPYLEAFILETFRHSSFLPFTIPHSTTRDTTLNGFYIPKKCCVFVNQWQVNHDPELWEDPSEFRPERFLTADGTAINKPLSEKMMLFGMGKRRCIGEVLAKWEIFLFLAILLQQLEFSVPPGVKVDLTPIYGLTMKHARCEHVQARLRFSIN

[7] = molecular target: CYP2D6 (Homo sapiens, UniProt P10635); experiment: Inhibition of CYP2D6 at 3 uM; format: ADME
Sequence of CYP2D6 (P10635 whole entry): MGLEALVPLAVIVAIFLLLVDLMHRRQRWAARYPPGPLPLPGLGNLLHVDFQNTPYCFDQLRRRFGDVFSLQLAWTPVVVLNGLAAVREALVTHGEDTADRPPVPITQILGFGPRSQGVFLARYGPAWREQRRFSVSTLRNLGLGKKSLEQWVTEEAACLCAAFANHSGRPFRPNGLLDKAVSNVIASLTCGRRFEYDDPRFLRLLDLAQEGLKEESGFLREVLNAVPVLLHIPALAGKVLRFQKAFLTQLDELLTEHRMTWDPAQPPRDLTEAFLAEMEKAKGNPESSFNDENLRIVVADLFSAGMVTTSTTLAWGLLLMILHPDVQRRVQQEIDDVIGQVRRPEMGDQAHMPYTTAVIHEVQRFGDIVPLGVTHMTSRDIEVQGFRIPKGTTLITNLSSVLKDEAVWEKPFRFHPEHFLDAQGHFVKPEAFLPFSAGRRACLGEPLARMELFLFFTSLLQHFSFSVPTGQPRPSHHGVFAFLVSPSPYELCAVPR

[8] = molecular target: T3, Alpha-2A adrenergic receptor (Homo sapiens, UniProt P08913); experiment: Inhibition of adrenergic alpha2A receptor
T3 sequence (P08913 whole entry): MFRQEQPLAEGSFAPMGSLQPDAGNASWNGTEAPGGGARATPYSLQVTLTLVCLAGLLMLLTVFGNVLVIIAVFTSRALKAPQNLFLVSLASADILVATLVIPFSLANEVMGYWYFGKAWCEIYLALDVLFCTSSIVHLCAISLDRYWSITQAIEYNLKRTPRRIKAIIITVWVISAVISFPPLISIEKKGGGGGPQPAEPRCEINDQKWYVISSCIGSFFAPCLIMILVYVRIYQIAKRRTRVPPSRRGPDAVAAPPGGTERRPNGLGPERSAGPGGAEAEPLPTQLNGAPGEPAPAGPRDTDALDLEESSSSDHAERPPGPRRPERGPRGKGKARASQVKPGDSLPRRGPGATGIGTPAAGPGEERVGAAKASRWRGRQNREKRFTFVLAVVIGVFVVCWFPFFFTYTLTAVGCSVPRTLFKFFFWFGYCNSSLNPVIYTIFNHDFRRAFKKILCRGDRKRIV

[9] = molecular target: T4, Alpha-1D adrenergic receptor (Homo sapiens, UniProt P25100); experiment: Agonist activity at human adrenergic Alpha-1D receptor expressed in CHO cells assessed as calcium mobilization by FLIPR; format: functional, cell-based
T4 sequence (P25100 whole entry): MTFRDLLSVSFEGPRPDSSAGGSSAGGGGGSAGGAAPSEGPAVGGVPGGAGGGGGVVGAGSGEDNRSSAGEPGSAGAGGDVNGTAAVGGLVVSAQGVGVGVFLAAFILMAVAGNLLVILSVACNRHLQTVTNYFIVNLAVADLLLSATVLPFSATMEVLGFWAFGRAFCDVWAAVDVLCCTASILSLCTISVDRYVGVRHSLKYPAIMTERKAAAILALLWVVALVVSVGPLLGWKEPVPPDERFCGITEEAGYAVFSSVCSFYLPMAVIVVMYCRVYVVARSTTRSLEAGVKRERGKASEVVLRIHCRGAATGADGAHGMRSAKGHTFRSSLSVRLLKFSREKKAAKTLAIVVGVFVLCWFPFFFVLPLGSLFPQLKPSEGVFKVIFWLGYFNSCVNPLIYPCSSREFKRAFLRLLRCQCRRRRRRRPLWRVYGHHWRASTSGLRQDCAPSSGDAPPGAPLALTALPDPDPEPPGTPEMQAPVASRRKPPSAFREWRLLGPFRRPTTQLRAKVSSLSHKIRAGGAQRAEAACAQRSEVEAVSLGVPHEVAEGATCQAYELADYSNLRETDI
How it was run: (§2)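 Human alpha1B (clone 11) or alpha1D (clone 23) receptor stably expressed in Chinese hamster ovary cells; receptor activation read as Gq-coupled calcium mobilisation with a calcium-sensitive fluorescent dye on FLIPR. Eleven-point concentration-response curves; Emax given as percent of the response to 10 µM phenylephrine. Values are geometric means of at least two experiments.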

[10] = Lipophilicity, log D at pH 7.4; conditions: buffer
[11] = molecular target: T5, Alpha-1B adrenergic receptor (Homo sapiens, UniProt P35368); experiment: Agonist activity at human adrenergic Alpha-1B receptor expressed in CHO cells assessed as calcium mobilization by FLIPR; format: functional, cell-based; how it was run: as §2
T5 sequence (P35368 whole entry): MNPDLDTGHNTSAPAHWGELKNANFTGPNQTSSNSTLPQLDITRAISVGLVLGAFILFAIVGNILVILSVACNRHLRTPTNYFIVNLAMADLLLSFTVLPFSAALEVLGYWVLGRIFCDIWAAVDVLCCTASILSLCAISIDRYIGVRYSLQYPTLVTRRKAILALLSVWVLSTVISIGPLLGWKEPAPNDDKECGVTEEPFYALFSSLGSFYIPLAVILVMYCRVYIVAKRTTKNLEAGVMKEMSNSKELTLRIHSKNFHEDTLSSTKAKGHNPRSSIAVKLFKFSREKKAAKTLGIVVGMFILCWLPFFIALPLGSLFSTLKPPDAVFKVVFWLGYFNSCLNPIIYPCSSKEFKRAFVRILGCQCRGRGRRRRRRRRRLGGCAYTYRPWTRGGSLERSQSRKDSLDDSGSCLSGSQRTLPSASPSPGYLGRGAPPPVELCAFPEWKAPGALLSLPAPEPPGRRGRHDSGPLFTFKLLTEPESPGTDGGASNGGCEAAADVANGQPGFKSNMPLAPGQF

[12] = molecular target: CYP2C9 (Homo sapiens, UniProt P11712); experiment: Inhibition of CYP2C9 at 3 uM; format: ADME
Sequence of CYP2C9 (P11712 whole entry): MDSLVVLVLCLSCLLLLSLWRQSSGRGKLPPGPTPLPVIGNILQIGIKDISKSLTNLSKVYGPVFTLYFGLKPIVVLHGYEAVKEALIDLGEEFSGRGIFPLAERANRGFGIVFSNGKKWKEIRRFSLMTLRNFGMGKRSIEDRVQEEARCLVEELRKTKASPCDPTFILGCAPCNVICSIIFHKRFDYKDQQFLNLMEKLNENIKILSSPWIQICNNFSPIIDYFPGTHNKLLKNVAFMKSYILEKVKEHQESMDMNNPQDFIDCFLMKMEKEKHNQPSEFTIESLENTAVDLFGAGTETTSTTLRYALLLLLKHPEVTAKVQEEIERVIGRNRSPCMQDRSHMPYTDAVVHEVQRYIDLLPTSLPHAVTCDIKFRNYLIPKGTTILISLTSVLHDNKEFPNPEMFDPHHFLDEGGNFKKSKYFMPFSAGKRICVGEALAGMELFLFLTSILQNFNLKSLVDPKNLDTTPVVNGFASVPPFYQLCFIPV

[13] = Apparent permeability from apical to basolateral side of MDCK cells expressing MDR1; format: ADME, cell-based, Canis lupus familiaris; conditions: dog, MDCK-MDR1; how it was run: as §1

SMILES: Fc1ccc(-c2cncnc2)c(C2Cc3nccn3C2)c1 (stereo not drawn)
- Papp B→A [1]: 39 ×10⁻⁶ cm/s
- inhibition (INH) [2]: Not Active
- microsomal CLint [3]: < 8 µL/min/mg
- inhibition at 3 µM [4]: < 10%
- EC50 [5]: 0.001 µM
- inhibition at 3 µM [6]: < 10%
- inhibition at 3 µM [7]: < 10%
- Ki [8]: > 2.78 µM
- EC50 [9]: > 2.6 µM
- logD [10]: 1.3
- EC50 [11]: > 10 µM
- inhibition at 3 µM [12]: < 10%
- Papp A→B [13]: 34 ×10⁻⁶ cm/s
